Laboratory results taken from ChEMBL document CHEMBL4680254, “Design, synthesis and discovery of 2(1H)-quinolone derivatives for the treatment of pulmonary fibrosis through inhibition of TGF-β/smad dependent and independent pathway” (Eur J Med Chem, 2020).
One block for each compound: values may come before it. Calls of active or inactive are those of the source. The calls are words filed in the database; no cut-off is given here.

Columns and labels:
[1] = Oral bioavailability in Sprague-Dawley rat at 5 mg/kg; format: ADME, organism-based; details: in vivo
Outline: (§1)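 Rats were given a single 5 mg/kg dose intravenously or orally, and plasma concentration–time curves were followed. t1/2, tmax, AUC0-t and oral bioavailability (n = 5) were derived from these curves.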

NRK-49F [2] = assay: Inhibition of TGF-beta induced p38 phosphorylation in rat NRK-49F cells at 20 to 40 uM pretreated with compound for 1 to 2 hrs followed by TGF-beta stimulation for 1 hr by Western blot analysis; format: cell-based; details: dose 20-40 µM, time 2-3 hrs
Outline: (§2)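 NRK-49F cells were pretreated with or without compound (20 and 40 µM) for 1 or 2 h, then stimulated with TGF-β 5 ng/mL for 1 h. Lysates were made in RIPA with PMSF and protease inhibitors, and 30–40 µg protein was run on 10–12% SDS-PAGE and moved to PVDF. Blots were probed for phospho- and total Smad2, Smad3, p38 and ERK1/2, with GAPDH as loading control and ECL detection.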

[3] = Tmax in Sprague-Dawley rat at 5 mg/kg, iv; format: ADME, organism-based; details: in vivo; outline: as §1
[4] = Half life in Sprague-Dawley rat at 5 mg/kg, iv; format: ADME, organism-based; details: in vivo; outline: as §1
Mus musculus [5] = assay: Anti-fibrotic activity in C57BL/6 mouse model of bleomycin-induced lung fibrosis assessed as reduction in inflammatory cell infiltration at 50 to 100 mg/kg, po administered for 30 days starting from day 1 post bleomycin treatment by hematoxylin and eosin staining based microscopic analysis; format: functional, organism-based; details: dose 50-100 mg/kg, time 30.0 day
Outline: (§3)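 Male C57BL/6 mice, 8 weeks old, n=10 per group; lung fibrosis from one intratracheal instillation of bleomycin 3 U/kg in 0.075 mL saline, saline-only controls. Daily oral dosing days 1–30 (prevention) or days 8–21 (treatment). Left lungs fixed in 10% formalin 24 h, paraffin-embedded, 5 µm sections stained with H&E (also Masson's trichrome) and examined by microscopy.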

[6] = target: Mitogen-activated protein kinase 1 and 3 (ERK2 and ERK1) (Rattus norvegicus) (UniProt P63086+P21708); assay: Inhibition of TGF-beta induced ERK1/2 phosphorylation in rat NRK-49F cells at 20 to 40 uM pretreated with compound for 1 to 2 hrs followed by TGF-beta stimulation for 1 hr by Western blot analysis; format: cell-based; details: dose 20-40 µM, time 2-3 hrs; outline: as §2
Mus musculus [7] = assay: Anti-fibrotic activity in C57BL/6 mouse model of bleomycin-induced lung fibrosis assessed as protection of alveolar tissue structure at 100 mg/kg, po administered for […] starting from day 8 post bleomycin treatment by hematoxylin and eosin staining based microscopic analysis; format: functional, organism-based; details: time 14.0 day; outline: as §3
[8] = Half life in Sprague-Dawley rat at 5 mg/kg, po; format: ADME, organism-based; details: in vivo; outline: as §1
[9] = Effect on total p38 expression in TGFbeta-stimulated rat NRK-49F at 20 to 40 uM preincubated for 1 to 2 hrs followed by TGF-beta stimulation and measured after 1 hr by Western blot analysis; format: tissue-based; details: dose lower 20 µM, time lower 2 hrs, dose upper 40 µM, time upper 3 hrs; outline: as §2
[10] = Tmax in Sprague-Dawley rat at 5 mg/kg, po; format: ADME, organism-based; details: in vivo; outline: as §1
Mus musculus [11] = assay: Anti-fibrotic activity in C57BL/6 mouse model of bleomycin-induced lung fibrosis assessed as reduction in collagen deposition by measuring hydroxyproline content in lung at 50 to 100 mg/kg, po administered for 30 days starting from day 1 post bleomycin treatment; format: functional, organism-based; details: dose 50-100 mg/kg, time 30.0 day
Outline: (§4)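 In the bleomycin mouse model (male C57BL/6, 8 weeks, 3 U/kg intratracheal in saline, n=10 per group), daily oral dosing ran days 1–30 or days 8–21. Right lungs were dried, acid hydrolysed, filtered and brought to pH 6.5–8.0. Hydroxyproline was read by chloramine-T spectrophotometry with a kit.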

[12] = Effect on total Smad3 expression in TGFbeta-stimulated rat NRK-49F at 20 to 40 uM preincubated for 1 to 2 hrs followed by TGF-beta stimulation and measured after 1 hr by Western blot analysis; details: dose lower 20 µM, time lower 2 hrs, dose upper 40 µM, time upper 3 hrs; outline: as §2
Mus musculus [13] = assay: Anti-fibrotic activity in C57BL/6 mouse model of bleomycin-induced lung fibrosis assessed as protection of alveolar tissue structure at 50 to 100 mg/kg, po administered for 30 days starting from day 1 post bleomycin treatment by hematoxylin and eosin staining based microscopic analysis; format: functional, organism-based; details: dose 50-100 mg/kg, time 30.0 day; outline: as §3
NRK-49F [14] = assay: Inhibition of TGF-beta-induced collagen-1 protein expression in rat NRK-49F cells at 20 to 40 uM incubated for 24 hrs by Western blotting analysis; format: functional, cell-based; details: dose 20-40 µM
[15] = Effect on total Smad2 expression in TGFbeta-stimulated rat NRK-49F at 20 to 40 uM preincubated for 1 to 2 hrs followed by TGF-beta stimulation and measured after 1 hr by Western blot analysis; details: dose lower 20 µM, time lower 2 hrs, dose upper 40 µM, time upper 3 hrs; outline: as §2
L929 = assay: Antimigratory activity in mouse L929 cells assessed as inhibition of TGF-beta-induced cell migration at 10 uM incubated for 24 hrs by wound healing assay; format: functional, cell-based
Outline: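 Mouse L929 fibroblasts (MEM, 10% FBS, 37 °C, 5% CO₂) were grown to confluence and scratched with a pipette tip to a 100 µm wound. They were then kept in serum-free medium with or without TGF-β 5 ng/ml and compound 10 µM for 24 h. Wounds were imaged by light microscopy at 0, 12 and 24 h.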

Mus musculus [16] = assay: Anti-fibrotic activity in C57BL/6 mouse model of bleomycin-induced lung fibrosis assessed as reduction in collagen deposition by measuring hydroxyproline content in lung at 100 mg/kg, po administered for […] starting from day 8 post bleomycin treatment; format: functional, organism-based; details: time 14.0 day; outline: as §4
Mus musculus [17] = assay: Anti-fibrotic activity in C57BL/6 mouse model of bleomycin-induced lung fibrosis assessed as survival rate at 50 mg/kg, po administered for […] starting from day 8 post bleomycin treatment; format: functional, organism-based; details: time 14.0 day
Outline: (§5)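 Survival was followed in male C57BL/6 mice (8 weeks, n=10 per group) after one intratracheal bleomycin dose of 3 U/kg in 0.075 mL saline. Oral dosing was daily, days 1–30 (prevention) or days 8–21 (treatment), with survival curves plotted.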

[18] = AUC (0 to t) in Sprague-Dawley rat at 5 mg/kg, po; format: ADME, organism-based; set-up: dose 5 mg/kg; details: in vivo
Outline: (§6)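 Rats received a single 5 mg/kg dose, either intravenously or orally. AUC0-t was derived from plasma concentration–time curves after that one dose. n = 5 per the reported oral data.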

[19] = target: Mothers against decapentaplegic homolog 3 (Rattus norvegicus) (UniProt P84025); assay: Inhibition of TGF-beta induced SMAD3 phosphorylation in rat NRK-49F cells at 20 to 40 uM pretreated with compound for 1 to 2 hrs followed by TGF-beta stimulation for 1 hr by Western blot analysis; format: cell-based; details: dose 20-40 µM, time 2-3 hrs; outline: as §2
[20] = AUC (0 to t) in Sprague-Dawley rat at 5 mg/kg, iv; format: ADME, organism-based; set-up: dose 5 mg/kg; details: in vivo; outline: as §6
NRK-49F [21] = assay: Inhibition of TGF-beta-induced alpha-SMA protein expression in rat NRK-49F cells at 20 to 40 uM incubated for 24 hrs by Western blotting analysis; format: functional, cell-based; details: dose 20-40 µM
Mus musculus [22] = assay: Anti-fibrotic activity in C57BL/6 mouse model of bleomycin-induced lung fibrosis assessed as suppression of smad3 phosphorylation level in lung at 50 to 100 mg/kg, po administered for 30 days starting from day 1 post bleomycin treatment by immunohistochemistry staining based microscopic analysis; format: functional, organism-based; details: dose 50-100 mg/kg, time 30.0 day
Outline: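 Male C57BL/6 mice, 8 weeks, got intratracheal bleomycin 3 U/kg in 0.075 mL saline, then daily oral dosing days 1–30. Left lungs were formalin-fixed (10%, 24 h) and paraffin-embedded; 5 µm sections were incubated with antibody at 4 °C overnight for immunohistochemistry of phospho-Smad3 and imaged by microscopy.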

[23] = Effect on total […] expression in TGFbeta-stimulated rat NRK-49F at 20 to 40 uM preincubated for 1 to 2 hrs followed by TGF-beta stimulation and measured after 1 hr by Western blot analysis; details: dose lower 20 µM, time lower 2 hrs, dose upper 40 µM, time upper 3 hrs; outline: as §2
Mus musculus [24] = assay: Anti-fibrotic activity in C57BL/6 mouse model of bleomycin-induced lung fibrosis assessed as survival rate at 50 to 100 mg/kg, po administered for 30 days starting from day 1 post bleomycin treatment; format: functional, organism-based; details: dose 50-100 mg/kg, time 30.0 day; outline: as §5
NRK-49F [25] = assay: Inhibition of TGF-beta-induced collagen accumulation in rat NRK-49F cells at 10 uM incubated for 2 days by PSR staining based microscopic analysis relative to control; format: functional; details: 48 h, time 2 day
Outline: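 NRK-49F cells were grown 3 days in DMEM with 5% FBS, then 2 days in DMEM with 1% ITS. Next came 2 days with TGF-β 5 ng/ml plus or minus compound 10 µM. Cells were fixed in 4% paraformaldehyde and stained 4 h with 0.1% Picrosirius Red, then rinsed with acetic acid. Dye was eluted with 0.1 M NaOH and OD read at 540 nm. Inhibition = […] ×100%, in triplicate.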

[26] = target: Mothers against decapentaplegic homolog 2 (Rattus norvegicus) (UniProt O70436); assay: Inhibition of TGF-beta induced SMAD2 phosphorylation in rat NRK-49F cells at 20 to 40 uM pretreated with compound for 1 to 2 hrs followed by TGF-beta stimulation for 1 hr by Western blot analysis; format: cell-based; details: dose 20-40 µM, time 2-3 hrs; outline: as §2
[27] = Cytotoxicity against rat NRK-49F cells assessed as cell survival rate at 10 uM incubated for 72 hrs by MTT assay; format: cell-based; details: read-out: Activity
Outline: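 NRK-49F cells were seeded at 0.5×10^5 cells/ml, cultured overnight, then exposed to compound 10 µM for 72 h. MTT was added and incubated 4 h, formazan dissolved in DMSO and absorbance read. Survival = (treated − zero)/(blank − zero) A ×100%, done in triplicate.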

Mus musculus [28] = assay: Anti-fibrotic activity in C57BL/6 mouse model of bleomycin-induced lung fibrosis assessed as protection of alveolar tissue structure at 50 mg/kg, po administered from day 8 to day 21 post bleomycin treatment by hematoxylin and eosin staining based microscopic analysis; details: time 14.0 day
Mus musculus [29] = assay: Anti-fibrotic activity in C57BL/6 mouse model of bleomycin-induced lung fibrosis assessed as reduction in collagen deposition by measuring hydroxyproline content in lung at 50 mg/kg, po administered for […] starting from day 8 post bleomycin treatment; format: functional, organism-based; details: time 14.0 day; outline: as §4
Mus musculus [30] = assay: Anti-fibrotic activity in C57BL/6 mouse model of bleomycin-induced lung fibrosis assessed as survival rate at 50 mg/kg, po administered for 30 days starting from day 1 post bleomycin treatment; format: functional, organism-based; details: time 30.0 day; outline: as §5
Mus musculus [31] = assay: Anti-fibrotic activity in C57BL/6 mouse model of bleomycin-induced lung fibrosis assessed as reduction in collagen deposition by measuring hydroxyproline content in lung at 50 mg/kg, po administered for 30 days starting from day 1 post bleomycin treatment; format: functional, organism-based; details: time 30.0 day; outline: as §4
Mus musculus [32] = assay: Anti-fibrotic activity in C57BL/6 mouse model of bleomycin-induced lung fibrosis assessed as protection of alveolar tissue structure at 50 mg/kg, po administered for 30 days starting from day 1 post bleomycin treatment by hematoxylin and eosin staining based microscopic analysis; format: functional, organism-based; details: time 30.0 day; outline: as §3
Mus musculus [33] = assay: Anti-fibrotic activity in C57BL/6 mouse model of bleomycin-induced lung fibrosis assessed as reduction in inflammatory cell infiltration at 50 mg/kg, po administered for 30 days starting from day 1 post bleomycin treatment by hematoxylin and eosin staining based microscopic analysis; format: functional, organism-based; details: time 30.0 day; outline: as §3

Sequence of Mothers against decapentaplegic homolog 3 (Rattus norvegicus) (P84025 whole entry, looked up): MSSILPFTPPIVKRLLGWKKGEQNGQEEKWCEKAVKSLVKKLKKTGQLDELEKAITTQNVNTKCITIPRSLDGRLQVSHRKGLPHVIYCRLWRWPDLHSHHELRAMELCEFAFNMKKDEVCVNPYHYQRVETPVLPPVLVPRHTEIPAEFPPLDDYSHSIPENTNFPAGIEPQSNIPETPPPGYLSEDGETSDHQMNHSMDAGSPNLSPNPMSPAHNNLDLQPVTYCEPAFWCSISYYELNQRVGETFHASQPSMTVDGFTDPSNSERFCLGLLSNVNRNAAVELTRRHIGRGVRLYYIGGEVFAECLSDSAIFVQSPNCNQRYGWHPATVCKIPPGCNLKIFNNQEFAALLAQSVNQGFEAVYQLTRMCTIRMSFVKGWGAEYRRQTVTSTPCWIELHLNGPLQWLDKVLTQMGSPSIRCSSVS
Sequence of Mitogen-activated protein kinase 1 and 3 (ERK2 and ERK1) (Rattus norvegicus) (P21708 whole entry, looked up): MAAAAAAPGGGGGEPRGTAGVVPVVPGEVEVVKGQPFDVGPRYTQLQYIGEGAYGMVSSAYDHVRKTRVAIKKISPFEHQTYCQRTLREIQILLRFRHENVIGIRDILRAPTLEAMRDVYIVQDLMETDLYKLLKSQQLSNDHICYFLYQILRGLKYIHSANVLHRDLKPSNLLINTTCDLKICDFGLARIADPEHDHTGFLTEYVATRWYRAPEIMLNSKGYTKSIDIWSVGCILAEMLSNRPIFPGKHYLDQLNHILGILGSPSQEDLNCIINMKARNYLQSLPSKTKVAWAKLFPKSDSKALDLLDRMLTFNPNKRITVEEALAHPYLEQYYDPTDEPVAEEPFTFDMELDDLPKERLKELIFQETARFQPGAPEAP
Sequence of Mitogen-activated protein kinase 1 and 3 (ERK2 and ERK1) (Rattus norvegicus) (P63086 whole entry, looked up): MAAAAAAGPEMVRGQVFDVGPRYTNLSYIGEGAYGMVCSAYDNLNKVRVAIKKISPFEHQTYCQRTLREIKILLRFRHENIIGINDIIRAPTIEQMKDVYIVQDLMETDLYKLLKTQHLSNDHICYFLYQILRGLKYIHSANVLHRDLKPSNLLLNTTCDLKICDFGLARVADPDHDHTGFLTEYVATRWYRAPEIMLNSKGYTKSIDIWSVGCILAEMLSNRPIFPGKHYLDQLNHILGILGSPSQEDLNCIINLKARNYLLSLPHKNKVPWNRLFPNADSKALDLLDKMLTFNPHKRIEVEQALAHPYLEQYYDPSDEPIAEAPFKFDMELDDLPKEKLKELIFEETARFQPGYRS
Sequence of Mothers against decapentaplegic homolog 2 (Rattus norvegicus) (O70436 whole entry): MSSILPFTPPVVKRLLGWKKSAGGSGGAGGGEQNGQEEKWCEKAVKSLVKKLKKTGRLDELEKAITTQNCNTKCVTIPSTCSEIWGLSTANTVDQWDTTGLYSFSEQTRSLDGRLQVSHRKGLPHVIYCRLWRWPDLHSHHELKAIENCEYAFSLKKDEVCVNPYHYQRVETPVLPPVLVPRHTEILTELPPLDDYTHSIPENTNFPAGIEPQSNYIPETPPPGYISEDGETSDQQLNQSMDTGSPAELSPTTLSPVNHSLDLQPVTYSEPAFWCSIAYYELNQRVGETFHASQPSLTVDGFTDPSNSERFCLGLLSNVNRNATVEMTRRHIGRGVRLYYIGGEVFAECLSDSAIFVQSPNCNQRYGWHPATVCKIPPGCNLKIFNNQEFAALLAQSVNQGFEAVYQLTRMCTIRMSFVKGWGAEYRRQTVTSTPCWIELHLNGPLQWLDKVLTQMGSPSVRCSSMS

- bioavailability [1]: 41.5%
- Tmax [3]: 4.8 min
- half-life [4]: 4.39 h
- inhibition [6]: Active
- half-life [8]: 3.5 h
- Tmax [10]: 4.33 h
- AUC(0-t) [18]: 5.46 µg·h/mL
- inhibition [19]: Dose-dependent effect
- AUC(0-t) [20]: 13.1 µg·h/mL
- inhibition [26]: Dose-dependent effect
Compound: O=C(CN1CCN(C(=O)C2CC2)CC1)Nc1ccc(Oc2cc(=O)[nH]c3ccccc23)c(F)c1
- inhibition (NRK-49F [2]): Active
- Activity (Mus musculus [5]): Active
- Activity (Mus musculus [7]): Active
- Activity [9]: Non-Toxic
- Activity (Mus musculus [11]): Active
- Activity [12]: Non-Toxic
- Activity (Mus musculus [13]): Active
- inhibition (NRK-49F [14]): Active
- Activity [15]: Non-Toxic
- inhibition (L929): Active
- Activity (Mus musculus [16]): Active
- Activity (Mus musculus [17]): Active
- inhibition (NRK-49F [21]): Active
- Activity (Mus musculus [22]): Active
- Activity [23]: Non-Toxic
- Activity (Mus musculus [24]): Active
- inhibition at 10 µM (NRK-49F [25]): 87.5%
- viability at 72 h, 10 µM [27]: 97.5%

- bioavailability [1]: 12%
Compound: COC(=O)c1ccc2c(c1)NC(=O)/C2=C(\Nc1ccc(N(C)C(=O)CN2CCN(C)CC2)cc1)c1ccccc1 [NINTEDANIB]
- Activity (Mus musculus [28]): inactive
- Activity (Mus musculus [29]): inactive
- inhibition (NRK-49F [14]): Active
- Activity (Mus musculus [30]): Active
- Activity (Mus musculus [31]): Active
- inhibition (L929): Active
- inhibition (NRK-49F [21]): Active
- inhibition at 10 µM (NRK-49F [25]): 95.5%
- Activity (Mus musculus [32]): Active
- Activity (Mus musculus [33]): Active
